Measurements collected from several papers.
Compare with care: the assays were run in different laboratories.
Target: Cytochrome P450 2D6 (CYP2D6, Homo sapiens, UniProt P10635)
Observed: enzyme activity
Action: inhibitor

Compound	test	test system	setting	quantity	value
COc1ccc2cc3[n+](cc2c1OC)CCc1cc2c(cc1-3)OCO2	–	–	–	IC50	600 nM
Cc1cc(C)c2c(c1)[C@@H](N(Cc1cc(C(F)(F)F)cc(C(F)(F)F)c1)c1nnn(C)n1)CCCN2C[C@H]1CC[C@H](C(=O)O)CC1	–	human, liver microsomes	pH 7.4	Ki	2100 nM
NS(=O)(=O)NCCNc1nonc1C(=NO)Nc1ccc(F)c(Br)c1	fluorescence	–	–	IC50	> 10000 nM
COc1ccn2c(Nc3ccccc3F)c(-c3ccncn3)nc2c1	–	–	–	IC50	2300 nM
CCc1cc(/C(C)=N/OCc2ccc(C3CCCCC3)c(C(F)(F)F)c2)ccc1CN1CC(C(=O)O)C1	–	human, liver microsomes	20 min	IC50	> 1100 nM
CC1=CC(=O)C(C(C)C)=CC1=O	fluorescence	–	pH 7.4	IC50	282000 nM
Nc1nc(N)c2nc(CNc3cccc4ccccc34)cnc2n1	luciferase	–	–	IC50	832 nM
Cc1cc([C@H]2C[C@H]3[C@@H](CF)SC(N)=N[C@@]3(c3ccc(F)cc3F)CO2)on1	–	human, liver microsomes	pH 7.4	IC50	> 30000 nM
Nc1nc(N)c2nc(C(=O)NCc3cccc(C(F)(F)F)c3)cnc2n1	luciferase	–	–	IC50	251 nM
C[C@H]1CN(c2n[nH]c3nc(N[C@H]4CC[C@H](NS(=O)(=O)CCC(F)(F)F)CC4)ncc23)CCO1	–	–	–	IC50	> 100000 nM
COc1ccc2c(Cc3ccccc3F)c3[n+](cc2c1OC)CCc1cc2c(cc1-3)OCO2	–	–	–	IC50	200 nM
Nc1nc(N)c2nc(C(=O)NCc3ccccc3)cnc2n1	luciferase	–	–	IC50	204 nM
